Results: article PMC7984404 (Journal of Clinical Pharmacology, 2020)

Legend:
[1] = Population pharmacokinetic; type: in vivo, human
Procedure, shortened: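 Pooled data from healthy adults, adult HAE patients and pediatric HAE patients aged 2-17 (2172 plasma concentrations, LC-MS/MS) were fitted with a two-compartment model. It had first-order absorption, lag time, and allometric weight effects with estimated exponents. Between-subject variability was log-normal, with additive plus proportional residual error. Covariates were weight, age, sex, race and attack within 12 h. CIs came from about 1000 bootstrap replicates, with prediction-corrected VPC.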

[2] = Exposure parameters; type: in vivo, human; conditions: for AUC0-6, mean (%CV) / AUC0-6, median [range] / Cmax, mean (%CV) / Cmax, median [range]: popPK model-derived
Procedure, shortened: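 Final popPK model simulated concentration-time profiles from each subject's actual dosing history: single SC doses of 30 or 45 mg in adult HAE patients, and 0.05, 0.2 and 0.4 mg/kg single ascending doses in healthy adults. AUC0-6 came from simulated rich profiles by the trapezoidal rule, alongside Cmax, tmax and distribution and terminal half-lives. Values were summarised descriptively.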

[3] = tested on: pediatric patients with HAE; test: Time to onset of symptom relief; type: in vivo, human; conditions: for Median time to 50% probability of TOSR: pediatric HAE
Procedure, shortened: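 Pediatric HAE patients aged 2-17 received single SC 0.4 mg/kg (≤30 mg). The investigator scored symptoms before and after dosing. TOSR was the earliest time with ≥20% improvement in composite score and no component worsening. Model-predicted CTOSR, AUC0-TOSR, AUC0-6 and Cmax were related to TOSR by Kaplan-Meier curves stratified by exposure tertiles, and also by age group and sex.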

[4] = cited from earlier work
[5] = final popPK model, typical value, reference 70 kg
[6] = typical 70-kg adult, final popPK model
[7] = adult patients with HAE, SC 30 mg, n = 4
[8] = adult patients with HAE, SC 45 mg, n = 4
[9] = healthy subjects, SC 0.4 mg/kg, n = 24
[10] = healthy subjects, SC 30 mg, n = 109
[11] = pediatric patients with HAE 2-5 years, SC 0.4 mg/kg, n = 2
[12] = pediatric patients with HAE, SC 0.4 mg/kg (≤30 mg)

Cl/F lower than in a 70-kg adult ([1]; 60-kg adolescent (aged 12-17 years), final popPK model): 7% | Time to complete absorption after dosing ([1]; SC dosing, expected from final popPK model): ≤ 1 h | Absorption half-life t1/2(a) ([1]; corresponding to ka = 3.27 h^–1, SC dosing, final popPK model): ~12.7 min | Allometric exponent of weight (weight/70) on Vc/F ([1]; final popPK model): 0.671 | Allometric exponent of weight (weight/70) on Vp/F ([1]; final popPK model): 0.671 | Multiplicative factor on Vc/F if female ([1]; final popPK model): 0.855 | Multiplicative factor on Vc/F if nonwhite ([1]; final popPK model): 1.11 | Typical Cl/F lower in females than in males ([1]; final popPK model): about 12% | Typical Cl/F lower in pediatric patients who experienced an acute attack ([1]; final popPK model): 9% | Typical Vc/F higher in nonwhite than in white subjects ([1]; final popPK model): 11% | ka (absorption rate constant) ([1]; final popPK model, SC dosing, n = 172 (adults and pediatric HAE), typical value): 3.27 h^–1 | tlag (lag time) ([1]; final popPK model, SC dosing, n = 172, typical value): 0.0426 h | Vc/F (apparent central volume of distribution) ([1]; final popPK model, SC dosing, n = 172, typical value, reference 70 kg): 20.4 L | Cl/F (apparent total clearance) ([1]; final popPK model, SC dosing, n = 172, typical value, reference 70 kg, age 25): 15.4 L/h | Clp/F (apparent intercompartmental clearance) [1, 5]: 0.398 L/h | Vp/F (apparent peripheral volume of distribution) [1, 5]: 1.75 L | Clearance slower relative to a subject aged 25 years ([1]; subject aged 45 years, age effect of final popPK model): 20% | Cl/F lower than in a 70-kg adult ([1]; typical 40-kg child (aged 2-11 years), final popPK model): 25% | Distribution half-life t1/2(α) [1, 6]: 53.4 min | Terminal elimination half-life t1/2(β) [1, 6]: 192 min | AUC0-6, mean (%CV) [2, 7]: 2725 (25.3) ng·h/mL | AUC0-6, median [range] [2, 7]: 2975 [1734‐3216] ng·h/mL | Cmax, mean (%CV) [2, 7]: 1279 (16.7) ng/mL | Cmax, median [range] [2, 7]: 1254 [1056‐1551] ng/mL | AUC0-6, mean (%CV) [2, 8]: 5473 (18.6) ng·h/mL | AUC0-6, median [range] [2, 8]: 5565 [4155‐6608] ng·h/mL | Cmax, mean (%CV) [2, 8]: 2136 (16.3) ng/mL | Cmax, median [range] [2, 8]: 2222 [1680‐2421] ng/mL | AUC0-6, mean (%CV) [2, 9]: 2669 (20.9) ng·h/mL | AUC0-6, median [range] [2, 9]: 2704 [1720‐3829] ng·h/mL | Cmax, mean (%CV) [2, 9]: 1240 (25.1) ng/mL | Cmax, median [range] [2, 9]: 1258 [836‐2120] ng/mL | AUC0-6, mean (%CV) [2, 10]: 2038 (23.8) ng·h/mL | AUC0-6, median [range] [2, 10]: 1941 [1126‐3311] ng·h/mL | Cmax, mean (%CV) [2, 10]: 974 (30.1) ng/mL | Cmax, median [range] [2, 10]: 915 [524‐2115] ng/mL | AUC0-6, mean (%CV) [2, 11]: 900 (24.6) ng·h/mL | AUC0-6, median [range] [2, 11]: 900 [744‐1056] ng·h/mL | Cmax, mean (%CV) [2, 11]: 692 (18.1) ng/mL | Cmax, median [range] [2, 11]: 692 [604‐780] ng/mL | Mean AUC0-6 lower than in adult patients with HAE treated with 30 mg [2, 12]: about 50% | Mean Cmax lower than in adult patients with HAE treated with 30 mg [2, 12]: ~42%
Compound: NC(N)=NCCC[C@@H](N)C(=O)N[C@@H](CCCN=C(N)N)C(=O)N1CCC[C@H]1C(=O)N1C[C@H](O)C[C@H]1C(=O)NCC(=O)N[C@@H](Cc1cccs1)C(=O)N[C@@H](CO)C(=O)N1Cc2ccccc2C[C@@H]1C(=O)N1[C@H](C(=O)N[C@@H](CCCN=C(N)N)C(=O)O)C[C@@H]2CCCC[C@@H]21 [icatibant]
Median time to 50% probability of TOSR ([3]; first tertile of CTOSR): 2.00 h | Time within which all patients displayed resolution of symptoms ([3]; pediatric patients with HAE, single SC 0.4 mg/kg (≤30 mg)): ≤ 4 h | Median time to 50% probability of TOSR ([3]; second tertile of CTOSR): 1.03 h | Time to achievement of maximum plasma concentrations ([4]; adults, single subcutaneous injection of 30 mg): ≤ 1 h | Parent drug excreted unchanged in human urine ([4]; human): < 10%
